Molecules are shown by their SMILES.

Results on three compounds are retold here after ChEMBL document CHEMBL1122646, “Synthesis of pyridine derivatives of L-phenylalanine as antisickling reagents” (1984).

Assay type in all cases: functional
Test [1] can be described thus: Antisickling activity and percentage of cells sickled after incubation in 3 mM solution under oxygen content 4.06% was reported at 30.8 mm of Hg pressure. The essentials:
(§1)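 Washed homozygous SS erythrocytes (HbF <8%, MCHC 33.5 g %, stored 4 °C, used within 24 h) at 1.0% hematocrit in PBS pH 7.2 (295 mosmol/kg, 0.5% w/v BSA) with 3 mM compound. Incubated 1 h at 37 °C with rotation. Cells were air-exposed 10 min, deoxygenated with 4.06% O2/4.4% CO2/N2, or deoxygenated with N2 alone. PO2 measured, then anaerobic fixation, 30 min RT.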

Test [2] can be described thus: Effect of 3 mM of compound on homozygous sickle cells at a total oxygen saturation of 47% and estimates of volume fraction of HbS polymer present was determined. The essentials:
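Homozygous SS cells (MCHC 33.9 g %) at 1% Hct with 3 mM compound, deoxygenated at 37 °C with 4.06% O2 gas (47% total O2 saturation per O2 affinity curve in PBS pH 7.392). Suspension forced through a 5-μm polycarbonate membrane at 3.1 cmHg. Passed cells weighed after 5-6 min, corrected for interstitial solvent with 3H-methoxyinulin. R = deoxygenated/oxygenated recovered weight. fp calculated with Cp 0.69 g/cm3 and Cs0 0.164 g/cm3.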

The nature of test [3]: Antisickling activity and percentage of cells sickled after incubation in 3 mM solution under oxygen content 20.1% was reported at normal atmospheric pressure. The essentials:
as §1

A short description of test [4]: Aantisickling activity and percentage of cells sickled after incubation in 3 mM solution under oxygen content 0.0% was reported. The essentials:
as §1

Test [5] in a line: Antisickling activity and change in mean corpuscular hemoglobin ratio was reported at a concentration of 2.55 mM. The essentials: (§2)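 Erythrocytes incubated with compound as in the morphological assay (PBS pH 7.2, 295 mosmol/kg, 0.5% BSA, 37 °C) but at 10% hematocrit. Triplicate readings on each of three aliquots taken 1 to 3 h after exposure. Lysis and cyanomet-Hb conversion, then MCHC read on a Coulter hemoglobinometer. Values averaged over nine measurements and expressed as MCHC0/MCHC.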

The nature of test [6]: Antisickling activity and change in mean corpuscular hemoglobin ratio was reported at a concentration of 4.80 mM. In a few lines:
as §2

A short description of test [7]: Antisickling activity and change in mean corpuscular hemoglobin ratio was reported at a concentration of 3.65 mM. The essentials: as §2
Test [8] is described as follows: Antisickling activity and change in mean corpuscular hemoglobin ratio was reported at a concentration of 1.35 mM. In a few lines: as §2

Regarding `Cl.Cl.NC(Cc1ccccc1)C(=O)Nc1ccccn1` (centres undefined), the Cells sickled in test [1] came out at 32.6%; in test [3] it was 9.1%; in test [4] it was 71.1%. For the same compound, in test [2], the fp was 0.24. For the same compound, the Ratio in test [5] was 1.08; in test [6] it was 1.15; in test [7], 1.11; in test [8] it was 1.04.

With `Cl.Cl.NC(Cc1ccccc1)C(=O)Nc1ccncc1` (centres undefined), the Cells sickled worked out at 25.2% in test [1], 10.2% in test [3] and 70.8% in test [4].

On to `Cl.Cl.NC(Cc1ccccc1)C(=O)Nc1cccnc1` (centres undefined), for which the Cells sickled in test [1] is 23.6%; in test [3], 11.4%; in test [4], 59%. Moreover, in test [2], the fp was 0.24. Moreover, the Ratio in test [5] worked out at 1.07; in test [6], 1.17; in test [7], 1.13; in test [8], 1.05.
